Rows were chosen to be rich in hits. Some 2.4% of all compounds tested hit in one or more screens of this group.
H9c2 TAG inh – inhibitors of triacylglycerol accumulation, primary screen, cell-based, uHTS, fluorescence, H9c2; H9c2 cells, Nile Red lipid (TAG) fluorescence; cells loaded with 200 µM oleic acid; inhibition, % at 12.5 µM; 230,000 compounds, 0.66% hits;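 active = pattern-corrected inhibition of lipid staining of at least 50% with the nuclear-stain viability signal not falling by more than 50%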
aDG glyco up – activators of alpha-DG glycosylation, primary screen, uHTS, Pro5-aDG cells, AlphaScreen | activation, % at 10 µM | 360,000 compounds, 0.22% hits | alpha-DG glycosylation AlphaScreen (IIH6); 0% Pro5, 100% B10-LARGE cell signal;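 active = activation of at least 8% versus controls, or a plate z-score of at least 8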;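 also: Pro5 are CHO cells carrying HIG-tagged alpha-DG that lacks glycosylation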
MC4R antagonist – MC4R antagonists of cAMP signaling, primary screen, cell-based, TR-FRET, antagonist arm of biased-ligand search | Melanocortin receptor 4 (Homo sapiens), P32245 | MC4R-expressing cells, MTII-stimulated cAMP, LANCE TR-FRET | inhibition, % at 6.5 µM | 360,000 compounds, 0.48% hits | AID 540295, 2011;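 active = inhibition above its plate's cutoff, the mean of tested wells on that plate plus 3 SD, cut at about 29% in these data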
Target sequence (P32245 whole entry, looked up): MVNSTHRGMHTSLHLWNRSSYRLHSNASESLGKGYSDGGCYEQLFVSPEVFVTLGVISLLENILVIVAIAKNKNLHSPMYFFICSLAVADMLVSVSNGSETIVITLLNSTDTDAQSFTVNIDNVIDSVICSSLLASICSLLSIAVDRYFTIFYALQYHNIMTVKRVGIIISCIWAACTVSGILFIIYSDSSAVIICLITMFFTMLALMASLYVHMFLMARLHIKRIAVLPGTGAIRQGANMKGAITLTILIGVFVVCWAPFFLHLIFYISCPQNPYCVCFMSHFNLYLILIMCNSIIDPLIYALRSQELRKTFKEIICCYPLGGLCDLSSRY
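System: U2OS-MC4R stable cell line; Technique: Eu-cAMP/anti-cAMP TR-FRET, emission 671 nm; Repeats: single well per compound; Also added: Melanotan II; Dosing: one concentration, 6.5 µM nominal; Schedule: 30-min compound, 1-h challenge, 1-h detection, room temperature.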
NTR1 agonist – agonists of human NTR1, primary screen, imaging, U2OS cells, beta-arrestin-GFP, high content. NTR1-U2OS beta-arrestin-GFP spot imaging, agonist mode. activation, % at 20 µM. 330,000 compounds, 0.17% hits. AID 493036, 2011;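 active = activation at or above 40% of the spot to cytoplasm intensity ratio, with at least 20 cells analyzed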
Target sequence (P30989 whole entry, looked up): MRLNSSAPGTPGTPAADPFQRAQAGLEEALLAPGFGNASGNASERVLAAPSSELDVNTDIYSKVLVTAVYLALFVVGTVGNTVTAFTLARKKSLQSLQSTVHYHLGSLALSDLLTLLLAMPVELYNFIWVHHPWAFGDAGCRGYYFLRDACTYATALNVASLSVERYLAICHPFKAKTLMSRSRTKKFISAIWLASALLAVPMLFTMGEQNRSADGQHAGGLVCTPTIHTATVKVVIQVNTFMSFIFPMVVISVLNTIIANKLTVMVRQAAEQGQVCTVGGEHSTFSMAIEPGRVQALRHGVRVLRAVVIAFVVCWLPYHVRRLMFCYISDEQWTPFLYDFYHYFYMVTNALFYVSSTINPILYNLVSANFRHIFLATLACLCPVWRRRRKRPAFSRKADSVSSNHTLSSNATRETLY
Tb MetRS inh – T. brucei MetRS inhibitors, primary screen, biochemical, luminescence; methionyl-tRNA synthetase (Trypanosoma brucei brucei); purified T. brucei MetRS, ATP depletion, Kinase-Glo luminescence; inhibition, % at 11.9 µM; 360,000 compounds, 0.4% hits; AID 624268, 2012;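 active = inhibition above a per-plate cutoff of the control wells' mean inhibition plus 3 SD, cut at about 5.5% in these data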
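Dosing: 11.9 µM single point; system: parasite MetRS enzyme; technique: luminescence of leftover ATP; times: 15 min enzyme-compound preincubation, 2 h reaction, 10 min detection, 25 °C; replicates: each compound tested once; read-out basis: percent inhibition relative to median high and low control wells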
MC4R ag barr – MC4R agonists recruiting beta-arrestin, primary screen, cell-based, luminescence, agonist arm of biased-ligand search | AID 540308, 2011 | 360,000 compounds, 0.98% hits | U2OS MC4R beta-arrestin complementation; percent of melanotan II response, DMSO zero | activation, % at 8.9 µM;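 active = activation above a per-plate cutoff, the mean activation of sample wells on that plate plus 3 SD, cut at about 8% in these data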
cAMP nonselect – nonselective cAMP signaling inhibitors, parental cells, counter-screen for MC4R biased antagonist project, cell-based, TR-FRET, U2OS, forskolin, triplicate; shares compounds with MC4R antagonist; LANCE TR-FRET; inhibition, % at 6.5 µM; 1,600 compounds, 26% hits; AID 602193, 2012;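 active = mean inhibition over triplicates above the low-control well mean plus 3 SD, set per campaign, cut at about 13% in these data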;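 also: signal is single emission at 671 nm which falls as cellular cAMP rises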
MC4R cAMP antag – MC4R cAMP antagonists, retest, confirmation, cell-based, TR-FRET; MC4R-expressing cells, MTII-stimulated cAMP; 1,600 compounds, 27% hits; shares compounds with MC4R antagonist; inhibition, % at 6.5 µM; in the data active = inhibition above about 29%
Of the large screens only hits and unclear results are named; the others gave an inactive call (follow-up assays come after a bar, where shown).

CCOC(=O)CNC(=O)CSc1nc2c(C)cccc2cc1CC	MC4R antagonist 34 (no result: H9c2 TAG inh) | cAMP nonselect inactive | MC4R cAMP antag inactive
Cc1ccc(-c2nc3ccc(C)cn3c2CC2CCCCC2)cc1	none (no result: H9c2 TAG inh, MC4R antagonist, NTR1 agonist, MC4R ag barr)
COC(=O)C[C@@H]1C=C[C@H](NC(=O)Nc2ccc(OC)cc2)[C@@H](CO)O1	none (no result: H9c2 TAG inh, MC4R antagonist, NTR1 agonist, MC4R ag barr)
COc1cccc(CNC(=O)[C@@H]2CCCN2C(=O)[C@H]2CCCCN2C(=O)c2cccc(Cl)c2)c1	none (no result: H9c2 TAG inh, MC4R antagonist, NTR1 agonist, MC4R ag barr)
O=C(O)/C=C/C(=O)Nc1ccc(Oc2ccccc2)cc1	none
NC(c1csc(NC(=O)Nc2ccc(OC(F)(F)F)cc2)n1)C1CCCCC1 (centres undefined)	none (no result: NTR1 agonist)
CCOC(=O)c1cc(-c2csc(-c3ccc(C(F)(F)F)cc3)n2)on1	MC4R antagonist 37 | cAMP nonselect inactive | MC4R cAMP antag inactive
Cc1ccccc1C(=O)N1CCc2c([nH]c3ccccc23)C1C(F)(F)F (centres undefined)	MC4R antagonist 36 | cAMP nonselect inactive | MC4R cAMP antag inactive
CCCCCCn1ccc(=N)cc1	none
CN(C)C(=O)/C=C\c1cn(-c2ccccc2)nc1-c1ccc2c(c1)OCCO2	none
O=c1cc(CN(Cc2ccccc2)Cc2ccccc2)c2ccccc2o1	none (no result: H9c2 TAG inh, MC4R antagonist, NTR1 agonist, MC4R ag barr)
COc1c(C)cc(C(O)c2ncc(-c3ccccc3)[nH]2)cc1C (centres undefined)	none (no result: NTR1 agonist)
O=C(O)c1ccc(NC(=O)c2ccc(COc3ccccc3)o2)cc1	MC4R antagonist 28.7 (no result: H9c2 TAG inh) | cAMP nonselect inactive | MC4R cAMP antag inactive
CC12CCC(C(=O)NCc3ccccc3)(OC1=O)C2(C)C (centres undefined)	none
c1ccc(CNc2ncnc3ccccc23)cc1	none
CC(=O)Nc1ccc(NC(=O)c2nc(S(=O)(=O)Cc3cccc(C)c3)ncc2Cl)cc1	MC4R antagonist 43 (no result: H9c2 TAG inh) | cAMP nonselect 14 | MC4R cAMP antag inactive
Cc1ccc2nc(CCl)[n+]([O-])c(-c3ccccc3)c2c1	none (no result: H9c2 TAG inh)
O=C(/C(=C/O)N=Nc1ccccc1)c1ccc(Cl)cc1	MC4R antagonist 34 | cAMP nonselect inactive | MC4R cAMP antag inactive
CCOc1cc(N2CCOCC2)c(OCC)cc1NCC(=O)N1CCN(Cc2ccccc2)CC1	MC4R antagonist 29 | cAMP nonselect inactive | MC4R cAMP antag inactive
CCOC(=O)N1CCC(N2CCCC(CO)(Cc3cccc(Cl)c3)C2)CC1 (centres undefined)	MC4R antagonist 33.5 | cAMP nonselect inactive | MC4R cAMP antag inactive
COc1cccc(NC(=O)C(=O)NCc2ccncc2)c1	none (no result: H9c2 TAG inh)
COC(=O)c1sc(N)c(C(=O)OC)c1COC(=O)CNS(=O)(=O)c1ccc(C)c(C)c1	MC4R antagonist 32 (no result: H9c2 TAG inh) | cAMP nonselect inactive | MC4R cAMP antag inactive
CCOC(=O)c1cnc2ccc(OCC)cc2c1NCc1ccccc1	MC4R antagonist 35 (no result: H9c2 TAG inh) | cAMP nonselect inactive | MC4R cAMP antag inactive
COC(=O)c1ccc2c(=O)[nH]c(CCl)nc2c1	MC4R antagonist 30 | cAMP nonselect inactive | MC4R cAMP antag inactive
Cn1nc(C(=O)OCC(=O)Nc2ccccc2OC(F)F)c2ccccc2c1=O	none
Cc1cccc(C(=O)NC2=NCCS2)c1	MC4R antagonist 33.3 (no result: H9c2 TAG inh) | cAMP nonselect inactive | MC4R cAMP antag inactive
Cc1ccc(Cn2c(SCC(=O)N3CC(=O)Nc4ccccc43)nc3ccccc3c2=O)cc1	MC4R antagonist 29 | cAMP nonselect inactive | MC4R cAMP antag inactive
CCN(CC)P(=O)(Nc1cccc(C(F)(F)F)c1)c1ccc(N(C)C)cc1NC(=O)c1ccco1 (centres undefined)	MC4R antagonist 35 | cAMP nonselect inactive | MC4R cAMP antag inactive
NC(=O)CSc1nnc(-c2ccco2)n1-c1ccc(F)cc1	none (no result: NTR1 agonist)
CCN(c1ccccc1)S(=O)(=O)c1ccc(OC)c(NC(=O)Cn2cnc3c2c(=O)n(C)c(=O)n3C)c1	MC4R antagonist 41 | cAMP nonselect inactive | MC4R cAMP antag inactive
CSCCC(C(=O)Nc1c(C)cccc1C)n1c(-c2cnc(C)cn2)nc2ccccc21 (centres undefined)	none (no result: H9c2 TAG inh, MC4R antagonist, NTR1 agonist, MC4R ag barr)
C=C(C)[C@@H]1C2=CC(C(=O)OC)=C(C[C@H](C(=C)C)[C@H]3O[C@H]3C3=C[C@H]1OC3=O)O2	MC4R antagonist 36 (no result: H9c2 TAG inh, NTR1 agonist) | cAMP nonselect 14 | MC4R cAMP antag 45
COC(=O)c1sc2ncccc2c1OCc1ccccc1Cl	none (no result: H9c2 TAG inh)
CCOC(=O)c1cnc2ccc(C)cc2c1Nc1ccc(N2CCOCC2)cc1	MC4R antagonist 30 | cAMP nonselect inactive | MC4R cAMP antag 38
N/C(=N\OC(=O)c1cc([N+](=O)[O-])ccc1Cl)c1cccnc1	MC4R antagonist 61.7 | cAMP nonselect 18.1 | MC4R cAMP antag 47.2
Cn1nc(C(C)(C)C)cc1NC(=O)C1(C)CCN1C(=O)c1ccccc1CCc1ccccc1 (centres undefined)	none (no result: NTR1 agonist)
CCOc1ccccc1NC(=O)c1nc(S(=O)(=O)Cc2ccccc2)ncc1Cl	MC4R antagonist 33 (no result: H9c2 TAG inh) | cAMP nonselect inactive | MC4R cAMP antag inactive
NC(=S)Nc1cccc(F)c1	MC4R antagonist 29 | cAMP nonselect inactive | MC4R cAMP antag inactive
O=C1CN(C(=O)CSc2nc3cc(Cl)ccc3c(=O)n2Cc2ccccc2)c2ccccc2N1	none (no result: H9c2 TAG inh)
CN1CCN(CCc2cn3ncc(C#N)c3nc2-c2ccc(F)cc2)CC1	none
CN1CCN(C(=O)/C=C/c2cn(-c3ccccc3)nc2-c2ccc3c(c2)OCCO3)CC1	MC4R antagonist 36 | cAMP nonselect inactive | MC4R cAMP antag inactive
CNc1nc(Nc2ccc([N+](=O)[O-])cc2)nc(OCC(F)(F)F)n1	none

High-throughput results (PubChem)
